Measured values as given in ChEMBL document CHEMBL4387702, “Design and synthesis novel di-carbonyl analogs of curcumin (DACs) act as potent anti-inflammatory agents against LPS-induced acute lung injury (ALI)” (Eur J Med Chem, 2019).
Activity calls are given as the source filed them. The calls are words filed in the database; no cut-off is given here.

Legend:
RAW264.7 [1] = assay: Inhibition of MAPK/NFkappaB in ICR mouse RAW264.7 cells assessed as reduction in LPS-induced TNFalpha production at 10 uM pretreated for 0.5 hrs followed by LPS challenge and measured after 24 hrs by ELISA relative to control; assay type: cell-based
RAW264.7 [2] = assay: Inhibition of MAPK/NFkappaB in ICR mouse RAW264.7 cells assessed as reduction in LPS-induced IL6 production at 10 uM pretreated for 0.5 hrs followed by LPS challenge and measured after 24 hrs by ELISA relative to control; assay type: cell-based
RAW264.7 [3] = assay: Cytotoxicity against ICR mouse RAW264.7 cells assessed as effect on cell proliferation at 10 uM after 24 hrs by MTT assay; assay type: cell-based; conditions: raw264.7, 24 h
RAW264.7 [4] = assay: Inhibition of MAPK/NFkappaB in ICR mouse RAW264.7 cells assessed as reduction in LPS-induced TNF-alpha production at 10 uM pretreated for 0.5 hrs followed by LPS challenge and measured after 24 hrs by ELISA relative to piperlongumine; assay type: cell-based
RAW264.7 [5] = assay: Inhibition of MAPK/NFkappaB in ICR mouse RAW264.7 cells assessed as reduction in LPS-induced TNF-alpha production at 10 uM pretreated for 0.5 hrs followed by LPS challenge and measured after 24 hrs by ELISA relative to curcumin; assay type: cell-based
[6] = tested on: peritoneal macrophages (Mus musculus); assay: Inhibition of MAPK/NFkappaB in ICR mouse peritoneal macrophages assessed as reduction in LPS-induced IL6 production at 10 uM pretreated for 0.5 hrs followed by LPS challenge and measured after 24 hrs by ELISA relative to curcumin
RAW264.7 [7] = assay: Inhibition of MAPK/NFkappaB in ICR mouse RAW264.7 cells assessed as reduction in LPS-induced IL6 production at 10 uM pretreated for 0.5 hrs followed by LPS challenge and measured after 24 hrs by ELISA relative to piperlongumine; assay type: cell-based
RAW264.7 [8] = assay: Inhibition of NFkappaB/MAPK signaling in LPS-induced mouse RAW264.7 cells assessed as down regulation of IkappaB expression at 10 uM preincubated for 0.5 hrs followed by LPS-challenge and measured after 30 mins by immunoblotting analysis; assay type: cell-based
Outline: (§1)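 RAW 264.7 cells were pretreated with compound for 0.5 h and then stimulated with LPS for 30 min. Lysates were resolved on 10% or 12% SDS-PAGE and transferred to nitrocellulose. Membranes were blocked in TBS (pH 7.6) with 0.05% Tween 20 and 5% milk. Blots were probed for p-p38, p38, p-ERK, ERK, IκBα and GAPDH, detected with HRP secondaries and ECL.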

[9] = biological target: Transcription factor p65 (Mus musculus) (UniProt Q04207); assay: Inhibition of LPS-induced NFkappaB p65 nuclear translocation in ICR mouse RAW264.7 cells preincubated for 0.5 hrs followed by LPS challenge and measured after 40 mins by DAPI staining-based immunofluorescence microscopic analysis; assay type: cell-based
Chain of Transcription factor p65 (Mus musculus) (Q04207 whole entry): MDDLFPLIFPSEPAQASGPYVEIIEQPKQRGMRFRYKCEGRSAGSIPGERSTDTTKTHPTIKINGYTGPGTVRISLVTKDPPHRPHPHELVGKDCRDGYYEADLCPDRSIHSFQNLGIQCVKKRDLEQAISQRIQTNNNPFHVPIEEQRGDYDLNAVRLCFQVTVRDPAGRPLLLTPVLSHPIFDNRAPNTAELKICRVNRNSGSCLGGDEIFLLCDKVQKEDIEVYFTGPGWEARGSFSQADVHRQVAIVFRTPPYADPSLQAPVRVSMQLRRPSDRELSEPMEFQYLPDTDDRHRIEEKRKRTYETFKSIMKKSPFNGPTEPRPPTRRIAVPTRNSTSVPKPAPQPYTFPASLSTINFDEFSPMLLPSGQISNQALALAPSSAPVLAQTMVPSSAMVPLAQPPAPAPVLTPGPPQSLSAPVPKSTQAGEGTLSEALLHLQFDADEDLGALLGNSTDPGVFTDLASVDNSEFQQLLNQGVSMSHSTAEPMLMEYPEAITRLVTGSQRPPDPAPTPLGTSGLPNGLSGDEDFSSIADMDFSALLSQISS
Outline: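 RAW 264.7 cells were pretreated with compound for 0.5 h, then given LPS for 40 min (methods) or 45 min (legend). Cells were fixed with 4% paraformaldehyde and permeabilized in methanol. Anti-p65 (1:200) was applied overnight at 4 °C, then PE-conjugated secondary (1:200) for 2 h. Nuclei were stained with DAPI and cells viewed by fluorescence microscopy.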

RAW264.7 [10] = assay: Inhibition of LPS-induced ERK phosphorylation in ICR mouse RAW264.7 cells at 10 uM preincubated for 0.5 hrs followed by LPS challenge and measured after 30 mins by immunoblotting analysis; assay type: cell-based; outline: as §1
[11] = Stability in pH 7.4 phosphate buffer assessed as compound decomposition measured up to 25 mins by UV-Vis spectroscopy; assay type: physicochemical; conditions: pH 7.4, 25 min
Outline: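 Compound stability was followed by recording UV-visible absorption spectra in phosphate buffer at pH 7.4.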

RAW264.7 [12] = assay: Inhibition of MAPK/NFkappaB in ICR mouse RAW264.7 cells assessed as reduction in LPS-induced TNFalpha production pretreated for 0.5 hrs followed by LPS challenge and measured after 24 hrs by ELISA; assay type: cell-based
[13] = biological target: MAP kinase p38 (Mus musculus) (UniProt P47811+O08911+Q9WUI1+Q9Z1B7); assay: Inhibition of LPS-induced p38 MAPK phosphorylation in ICR mouse RAW264.7 cells at 10 uM preincubated for 0.5 hrs followed by LPS challenge and measured after 30 mins by immunoblotting analysis; assay type: cell-based; outline: as §1
RAW264.7 [14] = assay: Inhibition of MAPK/NFkappaB in ICR mouse RAW264.7 cells assessed as reduction in LPS-induced IL6 production pretreated for 0.5 hrs followed by LPS challenge and measured after 24 hrs by ELISA; assay type: cell-based

| SMILES | inhibition (RAW264.7 [1]) | inhibition (RAW264.7 [2]) | Activity (RAW264.7 [3]) | also measured |
| --- | --- | --- | --- | --- |
| COc1cc(/C=C2\CCCN(C(=O)/C=C/c3ccc(Cl)cc3Cl)C2=O)cc(OC)c1OC | 38.5 to 53.4% | 46.8 to 68.2% | Non-Toxic |  |
| COc1cc(/C=C2\CCCN(C(=O)/C=C/c3ccc(F)cc3Cl)C2=O)cc(OC)c1OC | 38.5 to 53.4% | 46.8 to 68.2% | Non-Toxic |  |
| COc1cc(/C=C2\CCCN(C(=O)/C=C/c3ccccc3O)C2=O)cc(OC)c1OC | 39.6 to 99.5% | 39.6 to 99.5% | Non-Toxic |  |
| COc1cc(/C=C2\CCCN(C(=O)/C=C/c3cc(F)ccc3F)C2=O)cc(OC)c1OC | 38.5 to 53.4% | 46.8 to 68.2% | Non-Toxic |  |
| COc1cc(/C=C2\CCCN(C(=O)/C=C/c3ccc(F)c(F)c3)C2=O)cc(OC)c1OC | 39.6 to 99.5% | 39.6 to 99.5% | Non-Toxic |  |
| COc1cccc(/C=C/C(=O)N2CCC/C(=C\c3cc(OC)c(OC)c(OC)c3)C2=O)c1 | 39.6 to 99.5% | 39.6 to 99.5% | Non-Toxic |  |
| COc1cc(OC)c(OC)cc1/C=C/C(=O)N1CCC/C(=C\c2cc(OC)c(OC)c(OC)c2)C1=O | 39.6 to 99.5% | 39.6 to 99.5% | Non-Toxic |  |
| COc1cc(/C=C2\CCCN(C(=O)/C=C/c3cccc(F)c3)C2=O)cc(OC)c1OC |  |  | Non-Toxic | inhibition (RAW264.7 [4]): < 85.3%; inhibition (RAW264.7 [5]): < 85.3%; inhibition [6]: < 85.3%; inhibition (RAW264.7 [7]): < 85.3% |
| COc1cc(/C=C2\CCCN(C(=O)/C=C/c3cccc(Br)c3)C2=O)cc(OC)c1OC |  |  | Non-Toxic | inhibition (RAW264.7 [4]): < 85.3%; inhibition (RAW264.7 [5]): < 85.3%; inhibition [6]: < 85.3%; inhibition (RAW264.7 [7]): < 85.3% |
| COc1cc(/C=C2\CCCN(C(=O)/C=C/c3c(Cl)cccc3Cl)C2=O)cc(OC)c1OC | 39.6 to 99.5% | 39.6 to 99.5% | Non-Toxic |  |
| COc1cc(/C=C/C(=O)N2CCC=CC2=O)cc(OC)c1OC [PIPLARTINE] | Active | Active | Non-Toxic |  |
| COc1cc(/C=C2\CCCN(C(=O)/C=C/c3ccccc3OC(C)=O)C2=O)cc(OC)c1OC | 39.6 to 99.5% | 39.6 to 99.5% | Non-Toxic |  |
| COc1cc(/C=C/C(=O)CC(=O)/C=C/c2ccc(O)c(OC)c2)ccc1O [CURCUMIN] | Active | Active | Non-Toxic | inhibition (RAW264.7 [8]): Active; inhibition [9]: Active; inhibition (RAW264.7 [10]): Active; Stability [11]: Unstable; inhibition (RAW264.7 [12]): Active; inhibition [13]: Active; inhibition (RAW264.7 [14]): Active |
| COc1cccc(/C=C/C(=O)N2CCC/C(=C\c3cc(OC)c(OC)c(OC)c3)C2=O)c1OC | inactive | inactive | Non-Toxic |  |
| COc1cc(/C=C2\CCCN(C(=O)/C=C/c3ccc(OC(C)=O)cc3)C2=O)cc(OC)c1OC | 39.6 to 99.5% | 39.6 to 99.5% | Non-Toxic |  |
| COc1cc(/C=C2\CCCN(C(=O)/C=C/c3ccccc3Cl)C2=O)cc(OC)c1OC |  |  | Non-Toxic | inhibition (RAW264.7 [4]): < 85.3%; inhibition (RAW264.7 [5]): < 85.3%; inhibition [6]: < 85.3%; inhibition (RAW264.7 [7]): < 85.3% |
| COc1cc(/C=C2\CCCN(C(=O)/C=C/c3ccc(Br)cc3)C2=O)cc(OC)c1OC |  |  | Non-Toxic | inhibition (RAW264.7 [4]): < 85.3%; inhibition (RAW264.7 [5]): < 85.3%; inhibition [6]: < 85.3%; inhibition (RAW264.7 [7]): < 85.3% |
| COc1cc(/C=C/C(=O)N2CCC/C(=C\c3cc(OC)c(OC)c(OC)c3)C2=O)cc(OC)c1OC | 39.6 to 99.5% | 39.6 to 99.5% | Non-Toxic |  |
| COc1cc(/C=C2\CCCN(C(=O)/C=C/c3c(F)cccc3Cl)C2=O)cc(OC)c1OC | 38.5 to 53.4% | 46.8 to 68.2% | Non-Toxic |  |
| COc1ccc(/C=C/C(=O)N2CCC/C(=C\c3cc(OC)c(OC)c(OC)c3)C2=O)c(F)c1 | 39.6 to 99.5% | 39.6 to 99.5% | Non-Toxic |  |
| COc1cc(/C=C2\CCCN(C(=O)/C=C/c3ccccc3C(F)(F)F)C2=O)cc(OC)c1OC |  |  | Non-Toxic | inhibition (RAW264.7 [4]): < 85.3%; inhibition (RAW264.7 [5]): < 85.3%; inhibition [6]: < 85.3%; inhibition (RAW264.7 [7]): < 85.3% |
| COc1ccccc1/C=C/C(=O)N1CCC/C(=C\c2cc(OC)c(OC)c(OC)c2)C1=O | 39.6 to 99.5% | 39.6 to 99.5% | Non-Toxic |  |
| COc1cc(/C=C2\CCCN(C(=O)/C=C/c3ccc(F)cc3)C2=O)cc(OC)c1OC |  |  | Non-Toxic | inhibition (RAW264.7 [4]): < 85.3%; inhibition (RAW264.7 [5]): < 85.3%; inhibition [6]: < 85.3%; inhibition (RAW264.7 [7]): < 85.3% |
| COc1ccc(/C=C/C(=O)N2CCC/C(=C\c3cc(OC)c(OC)c(OC)c3)C2=O)cc1OC(C)=O | 39.6 to 99.5% | 39.6 to 99.5% | Non-Toxic |  |
| COc1ccc(F)c(/C=C/C(=O)N2CCC/C(=C\c3cc(OC)c(OC)c(OC)c3)C2=O)c1 | 38.5 to 53.4% | 46.8 to 68.2% | Non-Toxic |  |
| COc1cc(/C=C2\CCCN(C(=O)/C=C/c3ccccc3F)C2=O)cc(OC)c1OC |  |  | Non-Toxic | inhibition (RAW264.7 [4]): < 85.3%; inhibition (RAW264.7 [5]): < 85.3%; inhibition [6]: < 85.3%; inhibition (RAW264.7 [7]): < 85.3% |
| COc1cc(/C=C2\CCCN(C(=O)/C=C/c3ccc([N+](=O)[O-])cc3)C2=O)cc(OC)c1OC | 38.6% | 94.1% | Non-Toxic |  |
| COc1ccc(/C=C/C(=O)N2CCC/C(=C\c3cc(OC)c(OC)c(OC)c3)C2=O)c(OC)c1 | 39.6 to 99.5% | 39.6 to 99.5% | Non-Toxic |  |
| COc1cc(/C=C2\CCCN(C(=O)/C=C/c3cc(C)ccc3C)C2=O)cc(OC)c1OC | 39.6 to 99.5% | 39.6 to 99.5% | Non-Toxic |  |
